Measurements published in ChEMBL document CHEMBL2384906, “Biological activity, design, synthesis and structure activity relationship of some novel derivatives of curcumin containing sulfonamides” (Eur J Med Chem, 2013).
≈ marks a conversion by molar mass, not a printed value. Calls of active or inactive are those of the source. The rule behind the calls is not given here.

Tests used:
Bacillus cereus [1] = assay: Antimicrobial activity against Bacillus cereus MTCC 7350 after 24 hrs by broth micro serial dilution method; assay type: functional; details: MTCC 7350, 24 h
How it was run: (§1)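 This was broth microdilution in autoclaved Mueller-Hinton broth. 150 µL of compound per well was serially diluted […], and 50 µL of test organism was added. Plates were incubated 24 h at 37 °C and optical density was read.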

HepG2 = assay: Cytotoxicity against human HepG2 cells after 24 hrs by MTT assay; assay type: functional, cell-based
How it was run: (§2)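 The MTT assay seeded 5 × 10⁴ cells per well and grew them 24 h in RPMI 1640 with compound at 2.5–200 µM. Medium without cells was the blank and adriamycin the positive control. MTT was added for 4 h at 37 °C, formazan was solubilised, and absorbance was read at 570 nm. IC50 is the concentration that cuts viability 50% against untreated cells.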

HeLa = assay: Cytotoxicity against human HeLa cells after 24 hrs by MTT assay; assay type: functional, cell-based; how it was run: as §2
Pseudomonas aeruginosa [2] = assay: Antimicrobial activity against Pseudomonas aeruginosa ATCC 15499 after 24 hrs by broth micro serial dilution method; assay type: functional; details: ATCC 15499, 24 h; how it was run: as §1
Pseudomonas aeruginosa [3] = assay: Antimicrobial activity against Pseudomonas aeruginosa ATCC 15499 assessed as diameter of inhibition zone at 80 uM after 24 hrs by Kirby -Baur disc diffusion method; assay type: functional; details: ATCC 15499, 24 h, read-out: DIZ
How it was run: (§3)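 Kirby-Bauer disc diffusion was used. Acetone stocks (160 µM) were serially doubled down to 80, 40 and 20 µM. 4 µL of each went onto 5 mm sterile paper discs, which were dried 30 min at 50 °C. Inoculum was 1.5 × 10⁸ CFU/mL diluted to 3 × 10² CFU/mL, and 50 µL was spread on Mueller-Hinton agar. After 24 h at 37 °C the inhibition-zone diameter was measured. Ciprofloxacin served as positive control.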

Staphylococcus aureus [4] = assay: Antimicrobial activity against Staphylococcus aureus ATCC 11632 assessed as diameter of inhibition zone at 80 uM after 24 hrs by Kirby -Baur disc diffusion method; assay type: functional; details: ATCC 11632, 24 h, read-out: DIZ; how it was run: as §3
Mus musculus = assay: Antiinflammatory activity in mouse assessed as inhibition of carrageenan-induced increase in paw volume at 200 mg/kg administered 1 hr prior to carrageenan challenge measured after 3 hrs relative to control; assay type: functional
How it was run: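 Mice were fasted 2 h and placed in groups of five. Controls received saline i.p. Phenylbutazone was given at 100 mg/kg i.p., curcumin at 200 mg/kg i.p., and derivatives at 200 mg/kg. After 1 h, 0.1 mL of 1% carrageenan in saline was injected subplantar into the right hind paw. Paw volume was followed by plethysmometer for 3 h, and % inhibition was calculated as (Vc − Vt)/Vc × 100.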

Curvularia lunata [5] = assay: Antifungal activity against Curvularia lunata MTCC 581 after 48 hrs; assay type: functional; details: MTCC 581, 48 h
Aspergillus niger [6] = assay: Antifungal activity against Aspergillus niger MTCC 1108 assessed as zone of inhibition at 40 uM after 48 hrs by disc diffusion method; assay type: functional
How it was run: (§4)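 Spores from 4-day potato dextrose agar cultures, suspended in sterile water at 1.5 × 10⁵ CFU/mL. 0.2 mL was spread on potato dextrose agar. 5 mm filter-paper discs soaked with test compound were laid on the lawn. Incubation was 48 h at 28 °C, then the inhibition zone was measured in mm. Fluconazole was the positive control and acetone the negative control.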

Curvularia lunata [7] = assay: Antifungal activity against Curvularia lunata MTCC 581 assessed as zone of inhibition at 20 uM after 48 hrs by disc diffusion method; assay type: functional; how it was run: as §4
Aspergillus niger [8] = assay: Antifungal activity against Aspergillus niger MTCC 1108 after 48 hrs; assay type: functional; details: MTCC 1108, 48 h
Salmonella typhi [9] = assay: Antimicrobial activity against Salmonella typhi ATCC 23564 assessed as diameter of inhibition zone at 20 uM after 24 hrs by Kirby -Baur disc diffusion method; assay type: functional, Salmonella enterica subsp. enterica serovar Typhi; details: Salmonella enterica, ATCC 23564, 24 h; read-out: DIZ
Curvularia lunata [10] = assay: Antifungal activity against Curvularia lunata MTCC 581 assessed as zone of inhibition at 40 uM after 48 hrs by disc diffusion method; assay type: functional; how it was run: as §4
Trichoderma viride [11] = assay: Antifungal activity against Trichoderma viride MTCC 1107 assessed as zone of inhibition at 80 uM after 48 hrs by disc diffusion method; assay type: functional; details: MTCC 1107, 48 h, read-out: IZ; how it was run: as §4
Curvularia lunata [12] = assay: Antifungal activity against Curvularia lunata MTCC 581 assessed as zone of inhibition at 80 uM after 48 hrs by disc diffusion method; assay type: functional; details: MTCC 581, 48 h, read-out: IZ; how it was run: as §4
Bacillus cereus [13] = assay: Antimicrobial activity against Bacillus cereus MTCC 7350 assessed as diameter of inhibition zone at 40 uM after 24 hrs by Kirby -Baur disc diffusion method; assay type: functional; how it was run: as §3
HCT-116 = assay: Cytotoxicity against human HCT116 cells after 24 hrs by MTT assay; assay type: functional, cell-based; how it was run: as §2
Pseudomonas aeruginosa [14] = assay: Antimicrobial activity against Pseudomonas aeruginosa ATCC 15499 assessed as diameter of inhibition zone at 40 uM after 24 hrs by Kirby -Baur disc diffusion method; assay type: functional; details: ATCC 15499, 24 h, read-out: DIZ; how it was run: as §3
Pseudomonas aeruginosa [15] = assay: Antimicrobial activity against Pseudomonas aeruginosa ATCC 15499 assessed as diameter of inhibition zone at 20 uM after 24 hrs by Kirby -Baur disc diffusion method; assay type: functional; details: ATCC 15499, 24 h, read-out: DIZ; how it was run: as §3
Escherichia coli [16] = assay: Antimicrobial activity against Escherichia coli ATCC 35218 assessed as diameter of inhibition zone at 20 uM after 24 hrs by Kirby -Baur disc diffusion method; assay type: functional; how it was run: as §3
Staphylococcus aureus [17] = assay: Antimicrobial activity against Staphylococcus aureus ATCC 11632 assessed as diameter of inhibition zone at 20 uM after 24 hrs by Kirby -Baur disc diffusion method; assay type: functional; how it was run: as §3
Aspergillus flavus [18] = assay: Antifungal activity against Aspergillus flavus MTCC 1021 assessed as zone of inhibition at 80 uM after 48 hrs by disc diffusion method; assay type: functional; how it was run: as §4
Salmonella typhi [19] = assay: Antimicrobial activity against Salmonella typhi ATCC 23564 assessed as diameter of inhibition zone at 80 uM after 24 hrs by Kirby -Baur disc diffusion method; assay type: functional, Salmonella enterica subsp. enterica serovar Typhi; details: Salmonella enterica, ATCC 23564, 24 h; read-out: DIZ
Bacillus cereus [20] = assay: Antimicrobial activity against Bacillus cereus MTCC 7350 assessed as diameter of inhibition zone at 80 uM after 24 hrs by Kirby -Baur disc diffusion method; assay type: functional; details: MTCC 7350, 24 h, read-out: DIZ; how it was run: as §3
Staphylococcus aureus [21] = assay: Antimicrobial activity against Staphylococcus aureus ATCC 11632 assessed as diameter of inhibition zone at 40 uM after 24 hrs by Kirby -Baur disc diffusion method; assay type: functional; how it was run: as §3
Aspergillus flavus [22] = assay: Antifungal activity against Aspergillus flavus MTCC 1021 after 48 hrs; assay type: functional
Trichoderma viride [23] = assay: Antifungal activity against Trichoderma viride MTCC 1107 assessed as zone of inhibition at 20 uM after 48 hrs by disc diffusion method; assay type: functional; how it was run: as §4
Aspergillus niger [24] = assay: Antifungal activity against Aspergillus niger MTCC 1108 assessed as zone of inhibition at 20 uM after 48 hrs by disc diffusion method; assay type: functional; how it was run: as §4
Salmonella typhi [25] = assay: Antimicrobial activity against Salmonella typhi ATCC 23564 after 24 hrs by broth micro serial dilution method; assay type: functional, Salmonella enterica subsp. enterica serovar Typhi; details: Salmonella enterica, ATCC 23564, 24 h
Escherichia coli [26] = assay: Antimicrobial activity against Escherichia coli ATCC 35218 assessed as diameter of inhibition zone at 80 uM after 24 hrs by Kirby -Baur disc diffusion method; assay type: functional; details: ATCC 35218, 24 h, read-out: DIZ; how it was run: as §3
Escherichia coli [27] = assay: Antimicrobial activity against Escherichia coli ATCC 35218 after 24 hrs by broth micro serial dilution method; assay type: functional; details: ATCC 35218, 24 h; how it was run: as §1
Staphylococcus aureus [28] = assay: Antimicrobial activity against Staphylococcus aureus ATCC 11632 after 24 hrs by broth micro serial dilution method; assay type: functional; details: ATCC 11632, 24 h; how it was run: as §1
QG-56 = assay: Cytotoxicity against human QG56 cells after 24 hrs by MTT assay; assay type: functional, cell-based; how it was run: as §2
Salmonella typhi [29] = assay: Antimicrobial activity against Salmonella typhi ATCC 23564 assessed as diameter of inhibition zone at 40 uM after 24 hrs by Kirby -Baur disc diffusion method; assay type: functional, Salmonella enterica subsp. enterica serovar Typhi; details: Salmonella enterica, ATCC 23564, 24 h; read-out: DIZ
Escherichia coli [30] = assay: Antimicrobial activity against Escherichia coli ATCC 35218 assessed as diameter of inhibition zone at 40 uM after 24 hrs by Kirby -Baur disc diffusion method; assay type: functional; details: ATCC 35218, 24 h, read-out: DIZ; how it was run: as §3
Aspergillus niger [31] = assay: Antifungal activity against Aspergillus niger MTCC 1108 assessed as zone of inhibition at 80 uM after 48 hrs by disc diffusion method; assay type: functional; details: MTCC 1108, 48 h, read-out: IZ; how it was run: as §4
Trichoderma viride [32] = assay: Antifungal activity against Trichoderma viride MTCC 1107 after 48 hrs; assay type: functional; details: MTCC 1107, 48 h
Trichoderma viride [33] = assay: Antifungal activity against Trichoderma viride MTCC 1107 assessed as zone of inhibition at 40 uM after 48 hrs by disc diffusion method; assay type: functional; details: MTCC 1107, 48 h, read-out: IZ; how it was run: as §4

Structure (SMILES): COc1cc(/C=C/C(CC(/C=C/c2ccc(O)c(OC)c2)=N/c2ccc(S(N)(=O)=O)cc2)=N\c2ccc(S(N)(=O)=O)cc2)ccc1O
- MIC (Bacillus cereus [1]): 40 µM (≈ 27.1 µg/mL)
- IC50 (HepG2): > 100 µM
- IC50 (HeLa): 100 µM
- MIC (Pseudomonas aeruginosa [2]): 40 µM (≈ 27.1 µg/mL)
- zone of inhibition at 80 µM (Pseudomonas aeruginosa [3]): 18 mm
- zone of inhibition at 80 µM (Staphylococcus aureus [4]): 10 mm
- inhibition in vivo at 200 mg/kg (Mus musculus): 12.9%
- MIC (Curvularia lunata [5]): > 80 µM
- inhibition zone (IZ) (Aspergillus niger [6]): inactive
- inhibition zone (IZ) (Curvularia lunata [7]): inactive
- MIC (Aspergillus niger [8]): > 80 µM
- zone of inhibition at 20 µM (Salmonella typhi [9]): 9 mm
- inhibition zone (IZ) (Curvularia lunata [10]): inactive
- zone of inhibition at 80 µM (Trichoderma viride [11]): 11 mm
- zone of inhibition at 80 µM (Curvularia lunata [12]): 9 mm
- diameter of the inhibition zone (DIZ) (Bacillus cereus [13]): inactive
- IC50 (HCT-116): 100 µM
- zone of inhibition at 40 µM (Pseudomonas aeruginosa [14]): 11 mm
- zone of inhibition at 20 µM (Pseudomonas aeruginosa [15]): 9 mm
- diameter of the inhibition zone (DIZ) (Escherichia coli [16]): inactive
- diameter of the inhibition zone (DIZ) (Staphylococcus aureus [17]): inactive
- inhibition zone (IZ) (Aspergillus flavus [18]): inactive
- zone of inhibition at 80 µM (Salmonella typhi [19]): 16 mm
- zone of inhibition at 80 µM (Bacillus cereus [20]): 11 mm
- diameter of the inhibition zone (DIZ) (Staphylococcus aureus [21]): inactive
- MIC (Aspergillus flavus [22]): inactive
- inhibition zone (IZ) (Trichoderma viride [23]): inactive
- inhibition zone (IZ) (Aspergillus niger [24]): inactive
- MIC (Salmonella typhi [25]): 40 µM (≈ 27.1 µg/mL)
- zone of inhibition at 80 µM (Escherichia coli [26]): 12 mm
- MIC (Escherichia coli [27]): 40 µM (≈ 27.1 µg/mL)
- MIC (Staphylococcus aureus [28]): > 80 µM
- IC50 (QG-56): > 100 µM
- zone of inhibition at 40 µM (Salmonella typhi [29]): 11 mm
- zone of inhibition at 40 µM (Escherichia coli [30]): 10 mm
- zone of inhibition at 80 µM (Aspergillus niger [31]): 9 mm
- MIC (Trichoderma viride [32]): 40 µM (≈ 27.1 µg/mL)
- zone of inhibition at 40 µM (Trichoderma viride [33]): 10 mm
